Measured values from different studies.
Each line is one published result; the experiments were not run side by side.
Target: Serine/threonine-protein kinase PRP4 homolog (PRPF4B, Homo sapiens, UniProt Q13523)

SMILES | test | conditions | measurement | value
Nc1ncnc2occ(-c3ccc(NC(=O)Nc4cc(C(F)(F)F)ccc4F)cc3)c12 | cell-free assay, inhibitor | 20 µM | remaining signal | 100%
CN1CC(Oc2cnc(C#N)cc2-c2ccn3nc(NC(=O)C4CC4)cc3c2)C1 | enzyme activity, inhibitor | 1 µM | inhibition | 3%
Cc1ccc(C(=O)NCc2ccsc2)cc1C#Cc1cn(C(C)C)c2ncnc(N)c12 | enzyme activity, inhibitor | 1 µM | activity vs control | 114%
Cc1ccc(C(=O)Nc2ccc(CN3CCN(C)CC3)c(C(F)(F)F)c2)cc1C#Cc1cnc2cccnn12 | enzyme activity, inhibitor | 23.5 nM | remaining activity | 91%
CCCCNc1ncc2c(-c3ccc(F)cc3)nn(C[C@H]3CC[C@H](N)CC3)c2n1 | target engagement in cells, inhibitor, chemoproteomics | 20 mM | inhibition | -1.2%
COc1ccc2c(O[C@@H]3C[C@H]4C(=O)N[C@]5(C(=O)O)CC5/C=C\CCCCC[C@H](NC(=O)OC5CCCC5)C(=O)N4C3)cc(-c3csc(NC(=O)C(C)C)n3)nc2c1C (some centres unmarked) | cell-free assay, competition with immobilised ligand | 1 µM | remaining binding | 93%
c1ccc(CNc2nc(N3CCOc4ccccc43)nc3c2CCCC3)cc1 | target engagement in cells, inhibitor, chemoproteomics | 20 mM | inhibition | -6.7%
CC(=O)c1c(NS(C)(=O)=O)c2cc(-c3ccc(Cl)cc3)c(-c3ccc(Cl)cc3Cl)nc2n(C)c1=O | cell-free assay, competition with immobilised ligand | 1 µM | remaining binding | 83%
